Read-outs that look alike come from different tables or passages of the source.
Tests used:
VMAT2 = conditions: cited from earlier work
[1] = Safety assessments, study AUS-SD-809-CTP-07; format: in vivo, human; conditions: for Serious AEs: healthy volunteers; for Laboratory parameters, vital signs and physical examination: single or multiple doses
Procedure, shortened: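 Healthy subjects, single 15 mg dose in part 1 and single or repeated 7.5–22.5 mg doses in part 2. Adverse-event monitoring, physical examination, vital signs, standard 12-lead ECG, PHQ-9, C-SSRS and laboratory tests repeated throughout, including 72 h after each dose in part 1. For preliminary QTc assessment, triplicate digital 12-lead ECGs recorded on part 2 dosing days 1 and 4.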

[2] = test system: chorea in patients with HD; conditions: 12 weeks; cited from earlier work
[3] = format: in vivo, human; conditions: for Plasma concentrations of the parent compound: single administration of 15 mg deutetrabenazine or 25 mg tetrabenazine tablets, LLOQ 0.100 ng/mL; for Total (α+β)-HTBZ AUC0-t / Total (α+β)-HTBZ AUCinf / Total (α+β)-HTBZ Cmax / Total (α+β)-HTBZ T1/2 / α-HTBZ AUC0-t / α-HTBZ AUCinf / α-HTBZ Cmax / β-HTBZ AUC0-t / β-HTBZ AUCinf / β-HTBZ Cmax / β-HTBZ T1/2 / Total (α+β)-HTBZ Tmax / α-HTBZ Tmax / β-HTBZ Tmax: deutetrabenazine 15 mg single dose; for Total (α+β)-HTBZ AUC0-t / Total (α+β)-HTBZ AUCinf / Total (α+β)-HTBZ Cmax / Total (α+β)-HTBZ T1/2 / α-HTBZ AUC0-t / α-HTBZ AUCinf / α-HTBZ Cmax / β-HTBZ AUC0-t / β-HTBZ AUCinf / β-HTBZ Cmax / β-HTBZ T1/2: mean (CV%); for Total (α+β)-HTBZ Tmax / α-HTBZ Tmax / β-HTBZ Tmax: median (range)
Procedure, shortened: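 Randomised crossover in 25 healthy subjects, five periods over 17 days, all in clinic. Single oral dose: 15 mg of each of two test-compound tablet formulations, fed or fasted, or 25 mg non-deuterated reference fasted. Fasted means an overnight fast of ≥10 h; fed means an FDA-definition high-fat (50% calories), 800–1000 calorie meal. Plasma dihydro metabolites sampled predose and over 72 h; values below LLOQ set to LLOQ where flanked by measurable ones. Non-compartmental AUC and Cmax; ANOVA on ln values (subject, period, treatment); back-transformed geometric mean ratios with 90% CI.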

tardive dyskinesia = conditions: cited from earlier work
[4] = Study AUS-SD-809-CTP-07 part 2: single and repeated; format: in vivo, human; conditions: for α-HTBZ Cmin / (α+β)-HTBZ Cmin / β-HTBZ Cmin: steady state, mean (CV%); for α-HTBZ Cmin: 0-12 h; for Linear regression model slope (zero intercept) / Power regression model α (parameter = α × dose^β) / Power regression model β (exponent of dose): deutetrabenazine fed
Procedure, shortened: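 Two groups of 12 healthy subjects over 20 days; the second group dosed ≥7 days after the first. Test compound given at 7.5, 15 and 22.5 mg after a standard meal; non-deuterated reference 25 mg fasted. Single doses on days 1 and 4, ≥72 h apart, with full plasma profiles. Dosing every 12 h from day 7 for 3.5 days, with predose troughs used to confirm steady state. Cmin taken as the minimum over 0–12 h. Power (parameter = α × dose^β) and zero-intercept linear regressions fitted to single-dose AUCinf, steady-state AUC0-12 and Cmax.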

[5] = format: in vivo, human
Procedure, shortened: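 Healthy subjects given 18 mg test compound after a standard meal or after a high-fat meal. For the dose-proportionality arms, doses of 6, 12, 18 and 24 mg were given with a standard meal and compared as dose-normalised parameters. Plasma dihydro metabolites analysed by non-compartmental Cmax, AUC0-t and AUCinf. ANOVA on ln values; geometric mean ratios with 90% CI, back-transformed.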

[6] = test system: chorea associated with Huntington's disease; conditions: cited from earlier work
[7] = deutetrabenazine 7.5 mg twice daily fed
[8] = deutetrabenazine 15 mg twice daily fed
[9] = deutetrabenazine 22.5 mg twice daily fed
[10] = total (α+β)-HTBZ AUC0-12 (steady state)
[11] = total (α+β)-HTBZ AUCinf (single dose)
[12] = deutetrabenazine 18 mg high-fat/high-calorie meal versus standard meal
[13] = deutetrabenazine 18 mg, high-fat/high-calorie meal
[14] = deutetrabenazine 18 mg, standard meal
[15] = LS geometric mean ratio deutetrabenazine 15 mg fed / tetrabenazine 25 mg fasted
[16] = deutetrabenazine 15 mg high-fat/high-calorie meal versus fasted
[17] = deutetrabenazine 15 mg, high-fat/high-calorie meal

COc1cc2c(cc1OC)[C@H]1C[C@H](O)[C@H](CC(C)C)CN1CC2 [β‐HTBZ, β‐dihydrotetrabenazine]
Inhibition of VMAT2 (VMAT2): potent inhibitors

COc1cc2c(cc1OC)C1CC(=O)C(CC(C)C)CN1CC2 (stereo not shown) [Tetrabenazine, reference compound]
Serious AEs [1]: One serious AE of vessel puncture‐site reaction | Subjects with change from predose in QTc of >30 milliseconds ([1]; in vivo): No subject | Subjects with postdose QTc > 450 milliseconds ([1]; in vivo): No subject | Laboratory parameters, vital signs and physical examination [1]: no clinically significant abnormalities | Chorea severity compared with placebo-treated patients [2]: significantly reduced chorea severity | Plasma concentrations of the parent compound [3]: near or at the LLOQ

α‐dihydrotetrabenazine [α‐HTBZ]
Inhibition of VMAT2 (VMAT2): potent inhibitors

[2H]C([2H])([2H])Oc1cc2c(cc1OC([2H])([2H])[2H])C1CC(=O)C(CC(C)C)CN1CC2 (stereo not shown) [Deutetrabenazine]
Serious AEs [1]: No serious AEs | Most frequent AEs reported as possibly drug related ([1]; in vivo): Somnolence and headache | Subjects with change from predose in QTc of >30 milliseconds ([1]; in vivo): No subject | Subjects with postdose QTc > 450 milliseconds ([1]; in vivo): No subject | Tolerability ([1]; single 15 mg (part 1) and single/repeated 7.5-22.5 mg (part 2)): well tolerated | Laboratory parameters, vital signs and physical examination [1]: no clinically significant abnormalities | Change in the Abnormal Involuntary Movement Scale scores (tardive dyskinesia): significantly reduced TD | α-HTBZ Cmin [4, 7]: 7.2 (41) ng/mL | (α+β)-HTBZ Cmin [4, 7]: 10.1 (48) ng/mL | β-HTBZ Cmin [4, 7]: 2.8 (71) ng/mL | α-HTBZ Cmin [4, 8]: 15.6 (37) ng/mL | (α+β)-HTBZ Cmin [4, 8]: 21.1 (41) ng/mL | β-HTBZ Cmin [4, 8]: 5.5 (54) ng/mL | α-HTBZ Cmin [4, 9]: 26.3 (40) ng/mL | (α+β)-HTBZ Cmin [4, 9]: 39.5 (59) ng/mL | β-HTBZ Cmin [4, 9]: 13.1 (102) ng/mL | Exposure to β-HTBZ relative to α-HTBZ ([4]; single-dose and repeated deutetrabenazine administration): approximately one‐third | Linear regression model slope (zero intercept) [4, 10]: 32.4 | Power regression model α (parameter = α × dose^β) [4, 10]: 17.8 | Power regression model β (exponent of dose) [4, 10]: 1.2 | Linear regression model slope (zero intercept) [4, 11]: 26.9 | Power regression model α (parameter = α × dose^β) [4, 11]: 17.0 | Power regression model β (exponent of dose) [4, 11]: 1.1 | Total (α+β)-HTBZ AUC0-t % ratio [5, 12]: 107.0% | Total (α+β)-HTBZ AUCinf % ratio [5, 12]: 106.4% | Total (α+β)-HTBZ Cmax % ratio [5, 12]: 104.2% | Total (α+β)-HTBZ T1/2 % ratio [5, 12]: 101.8% | Total (α+β)-HTBZ AUC0-t, LS mean [5, 13]: 408 ng·h/mL | Total (α+β)-HTBZ AUCinf, LS mean [5, 13]: 419 ng·h/mL | Total (α+β)-HTBZ Cmax, LS mean [5, 13]: 48.4 ng/mL | Total (α+β)-HTBZ AUC0-t, LS mean [5, 14]: 382 ng·h/mL | Total (α+β)-HTBZ AUCinf, LS mean [5, 14]: 394 ng·h/mL | Total (α+β)-HTBZ Cmax, LS mean [5, 14]: 46.5 ng/mL | Total (α+β)-HTBZ T1/2, LS mean [5, 14]: 9.7 h | Mean difference in total maximal chorea score compared with placebo treatment [6]: −2.5 unit | Mean Unified Huntington's Disease Rating Scale total maximal chorea score ([6]; weeks 9-12, twice a day, baseline 12.1): 7.7 | Total (α+β)-HTBZ AUC0-t % ratio (90%CI) [3, 15]: 126.6 (115.8‐138.4) % | Total (α+β)-HTBZ AUCinf % ratio (90%CI) [3, 15]: 127.7 (116.7‐139.6) % | Total (α+β)-HTBZ Cmax % ratio (90%CI) [3, 15]: 51.4 (46.0‐57.4) % | α-HTBZ AUCinf % ratio (90%CI) [3, 15]: 129.7 (118.1‐142.5) % | α-HTBZ Cmax % ratio (90%CI) [3, 15]: 49.3 (44.5‐54.7) % | β-HTBZ AUC0-t % ratio (90%CI) [3, 15]: 117.0 (104.5‐131.1) % | β-HTBZ AUCinf % ratio (90%CI) [3, 15]: 119.9 (105.5‐136.2) % | β-HTBZ Cmax % ratio (90%CI) [3, 15]: 55.3 (47.7‐64.2) % | Increase of AUCinf of (α+β)-HTBZ with food ([3]; deutetrabenazine 15 mg high-fat meal vs fasted): about 11% | Total (α+β)-HTBZ AUC0-t % ratio [3, 16]: 111.5% | Total (α+β)-HTBZ AUCinf % ratio [3, 16]: 110.6% | Total (α+β)-HTBZ Cmax % ratio [3, 16]: 149.7% | Total (α+β)-HTBZ T1/2 % ratio [3, 16]: 75.3% | Total (α+β)-HTBZ AUC0-t ([3]; fasted): 263 (45) ng·h/mL | Total (α+β)-HTBZ AUCinf ([3]; fasted): 273 (45) ng·h/mL | Total (α+β)-HTBZ Cmax ([3]; fasted): 22.5 (36) ng/mL | Total (α+β)-HTBZ T1/2 ([3]; fasted): 9.4 (25) h | α-HTBZ AUC0-t ([3]; fasted): 185 (25) ng·h/mL | α-HTBZ AUCinf ([3]; fasted): 196 (24) ng·h/mL | α-HTBZ Cmax ([3]; fasted): 14.2(34) ng/mL | β-HTBZ AUC0-t ([3]; fasted): 74.2 (108) ng·h/mL | β-HTBZ AUCinf ([3]; fasted): 81.4 (105) ng·h/mL | β-HTBZ Cmax ([3]; fasted): 8.43 (48) ng/mL | β-HTBZ T1/2 ([3]; fasted): 6.6 (56) h | Total (α+β)-HTBZ Tmax ([3]; fasted): 2.3 (1.0‐8.0) h | α-HTBZ Tmax ([3]; fasted): 2.5 (1.0‐8.0) h | β-HTBZ Tmax ([3]; fasted): 2.5 (1.0‐8.0) h | Total (α+β)-HTBZ AUC0-t ([3]; fed (high-fat meal)): 296 (48) ng·h/mL | Total (α+β)-HTBZ AUCinf ([3]; fed (high-fat meal)): 305 (46) ng·h/mL | Total (α+β)-HTBZ Cmax ([3]; fed (high-fat meal)): 33.3 (33) ng/mL | Total (α+β)-HTBZ T1/2 ([3]; fed (high-fat meal)): 7.0 (23) h | α-HTBZ AUC0-t ([3]; fed (high-fat meal)): 207 (30) ng·h/mL | α-HTBZ AUCinf ([3]; fed (high-fat meal)): 217 (29) ng·h/mL | α-HTBZ Cmax ([3]; fed (high-fat meal)): 20.8 (27) ng/mL | β-HTBZ AUC0-t ([3]; fed (high-fat meal)): 85.6 (102) ng·h/mL | β-HTBZ AUCinf ([3]; fed (high-fat meal)): 102 (92) ng·h/mL | β-HTBZ Cmax ([3]; fed (high-fat meal)): 12.7 (50) ng/mL | β-HTBZ T1/2 ([3]; fed (high-fat meal)): 4.6 (63) h | Total (α+β)-HTBZ Tmax ([3]; fed (high-fat meal)): 6.0 (1.5‐8.0) h | α-HTBZ Tmax ([3]; fed (high-fat meal)): 6.0 (1.0‐8.0) h | β-HTBZ Tmax ([3]; fed (high-fat meal)): 6.0 (1.5‐8.0) h | Total (α+β)-HTBZ AUC0-t, LS mean ([3]; deutetrabenazine 15 mg, fasted): 244.6 ng·h/mL | Total (α+β)-HTBZ AUCinf, LS mean ([3]; deutetrabenazine 15 mg, fasted): 254.9 ng·h/mL | Total (α+β)-HTBZ Cmax, LS mean ([3]; deutetrabenazine 15 mg, fasted): 21.2 ng/mL | Total (α+β)-HTBZ AUC0-t, LS mean [3, 17]: 272.8 ng·h/mL | Total (α+β)-HTBZ AUCinf, LS mean [3, 17]: 282.0 ng·h/mL | Total (α+β)-HTBZ Cmax, LS mean [3, 17]: 31.7 ng/mL | Total (α+β)-HTBZ T1/2, LS mean [3, 17]: 6.8 h | Effect of food on exposure to total (α+β)-HTBZ, as measured by AUC ([3]; deutetrabenazine fed vs fasted): no effect | Plasma concentrations of the parent compound [3]: near or at the LLOQ

From publication PMC8246815 (Clinical Pharmacology in Drug Development, 2020)
